{"source": "ChEMBL document CHEMBL1142492", "about": "(J Med Chem, 2008)", "key": {"[1]": {"target": "Serine/threonine-protein kinase 17B (Homo sapiens) (UniProt O94768)", "assay": "Inhibition of DRAK2 at 3 uM"}, "[2]": {"target": "Muscarinic acetylcholine receptor M2 (Homo sapiens) (UniProt P08172)", "assay": "Inhibition of human muscarinic M2 receptor at 3 uM", "procedure,_shortened": "(§1)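 Counter-screen binding/enzyme panel at single 3 μM, n=2; results as percent inhibition. Species per target as listed (rat NMDA, GABAA sites; human receptors, transporters; rabbit ACE).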"}, "[3]": {"target": "Adenosine receptor A2a (Homo sapiens) (UniProt P29274)", "sequence (P29274 whole entry)": "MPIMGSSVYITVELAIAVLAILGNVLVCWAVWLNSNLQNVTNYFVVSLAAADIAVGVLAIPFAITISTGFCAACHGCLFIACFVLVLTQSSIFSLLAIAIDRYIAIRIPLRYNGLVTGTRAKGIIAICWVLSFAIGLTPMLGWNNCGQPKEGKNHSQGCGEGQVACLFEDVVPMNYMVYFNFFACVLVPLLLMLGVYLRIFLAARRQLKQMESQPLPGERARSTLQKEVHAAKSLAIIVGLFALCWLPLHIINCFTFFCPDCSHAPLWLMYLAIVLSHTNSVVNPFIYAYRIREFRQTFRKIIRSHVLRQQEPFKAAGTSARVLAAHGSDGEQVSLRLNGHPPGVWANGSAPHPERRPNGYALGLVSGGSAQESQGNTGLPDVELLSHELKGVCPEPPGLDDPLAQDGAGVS", "assay": "Inhibition of human adenosine A2A receptor at 3 uM", "procedure,_shortened": "as §1"}, "[4]": {"target": "Inhibitor of nuclear factor kappa-B kinase subunit epsilon (Homo sapiens) (UniProt Q14164)", "assay": "Inhibition of IKK-epsilon at 3 uM"}, "[5]": {"target": "Serine/threonine-protein kinase 4 (Homo sapiens) (UniProt Q13043)", "assay": "Inhibition of MST1 at 3 uM"}, "[6]": {"target": "Dual specificity mitogen-activated protein kinase kinase 1 (Homo sapiens) (UniProt Q02750)", "assay": "Inhibition of MEK1 at 3 uM"}, "[7]": {"target": "Receptor tyrosine-protein kinase erbB-2 (Homo sapiens) (UniProt P04626)", "assay": "Inhibition of ERBB2 at 3 uM", "procedure,_shortened": "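Single-concentration kinase panel scoring: each value is the percentage of enzyme activity remaining relative to a DMSO-only control. An activity statistically indistinct from DMSO control was scored \"no hit\".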"}, "[8]": {"target": "Kappa-type opioid receptor (Homo sapiens) (UniProt P41145)", "sequence (P41145 whole entry, looked up)": "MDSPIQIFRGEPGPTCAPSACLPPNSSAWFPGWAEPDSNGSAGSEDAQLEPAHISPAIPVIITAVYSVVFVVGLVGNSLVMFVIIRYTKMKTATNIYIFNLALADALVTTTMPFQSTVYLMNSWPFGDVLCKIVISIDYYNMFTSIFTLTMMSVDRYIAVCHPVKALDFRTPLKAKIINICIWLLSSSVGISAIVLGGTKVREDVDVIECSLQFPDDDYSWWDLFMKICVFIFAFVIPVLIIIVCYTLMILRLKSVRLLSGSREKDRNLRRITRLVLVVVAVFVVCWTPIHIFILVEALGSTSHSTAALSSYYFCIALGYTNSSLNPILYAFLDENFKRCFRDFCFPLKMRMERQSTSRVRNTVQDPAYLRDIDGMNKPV", "assay": "Inhibition of human kappa opioid receptor at 3 uM"}, "[9]": {"target": "Tyrosine-protein kinase Tec (Homo sapiens) (UniProt P42680)", "assay": "Inhibition of TEC at 3 uM"}, "[10]": {"target": "Cyclin-dependent kinase 11B (Homo sapiens) (UniProt P21127)", "assay": "Inhibition of CDC2L1 at 3 uM"}, "[11]": {"system": "Epidermal growth factor receptor (Homo sapiens), P00533 [G719C]", "assay": "Inhibition of EGFR G719C mutant at 3 uM", "format": "protein assay"}, "[12]": {"target": "Muscarinic acetylcholine receptor M3 (Homo sapiens) (UniProt P20309)", "sequence (P20309 whole entry, looked up)": "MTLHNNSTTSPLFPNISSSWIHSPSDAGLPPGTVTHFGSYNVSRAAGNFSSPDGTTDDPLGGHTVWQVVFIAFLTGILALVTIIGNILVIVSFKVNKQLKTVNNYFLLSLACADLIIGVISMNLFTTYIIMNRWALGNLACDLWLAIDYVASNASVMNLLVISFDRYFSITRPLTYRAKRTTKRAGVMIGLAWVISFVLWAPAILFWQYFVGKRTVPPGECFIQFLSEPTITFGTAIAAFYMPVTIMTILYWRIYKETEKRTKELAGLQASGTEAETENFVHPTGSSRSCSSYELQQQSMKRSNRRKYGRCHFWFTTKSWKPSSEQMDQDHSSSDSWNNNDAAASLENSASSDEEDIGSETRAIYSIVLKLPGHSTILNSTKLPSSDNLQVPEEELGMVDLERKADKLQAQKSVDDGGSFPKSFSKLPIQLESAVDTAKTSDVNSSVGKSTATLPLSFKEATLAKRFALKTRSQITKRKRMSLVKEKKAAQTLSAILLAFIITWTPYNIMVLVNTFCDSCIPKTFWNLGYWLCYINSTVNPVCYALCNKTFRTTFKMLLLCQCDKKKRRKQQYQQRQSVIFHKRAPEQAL", "assay": "Inhibition of human muscarinic M3 receptor at 3 uM"}, "[13]": {"target": "Pro-epidermal growth factor (Homo sapiens) (UniProt P01133)", "assay": "Inhibition of human EGF at 3 uM", "procedure,_shortened": "as §1"}, "[14]": {"target": "Serine/threonine-protein kinase RIO2 (Homo sapiens) (UniProt Q9BVS4)", "assay": "Inhibition of RIOK2 at 3 uM"}, "[15]": {"target": "Casein kinase I isoform gamma-3 (Homo sapiens) (UniProt Q9Y6M4)", "assay": "Inhibition of CSNK1G3 at 3 uM"}, "CYP2C9": {"target": "CYP2C9 (Homo sapiens, UniProt P11712)", "assay": "Inhibition of human CYP2C9 at 10 uM", "format": "ADME"}, "[16]": {"target": "Membrane-associated tyrosine- and threonine-specific cdc2-inhibitory kinase (Homo sapiens) (UniProt Q99640)", "sequence (Q99640 whole entry)": "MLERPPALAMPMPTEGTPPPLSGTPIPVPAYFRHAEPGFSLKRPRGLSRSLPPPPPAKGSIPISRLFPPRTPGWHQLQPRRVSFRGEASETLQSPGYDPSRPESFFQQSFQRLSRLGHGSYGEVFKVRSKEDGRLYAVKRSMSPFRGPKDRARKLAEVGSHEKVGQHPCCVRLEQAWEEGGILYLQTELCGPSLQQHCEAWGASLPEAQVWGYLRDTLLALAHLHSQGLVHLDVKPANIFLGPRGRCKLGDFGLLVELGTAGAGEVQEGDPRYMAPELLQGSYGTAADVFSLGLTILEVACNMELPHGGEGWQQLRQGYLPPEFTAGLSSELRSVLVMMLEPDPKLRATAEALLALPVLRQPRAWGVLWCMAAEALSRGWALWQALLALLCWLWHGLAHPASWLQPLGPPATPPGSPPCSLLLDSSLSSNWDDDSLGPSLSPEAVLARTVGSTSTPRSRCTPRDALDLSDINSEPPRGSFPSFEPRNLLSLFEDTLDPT", "assay": "Inhibition of PKMYT1 at 3 uM"}, "[17]": {"target": "3-phosphoinositide-dependent protein kinase 1 (Homo sapiens) (UniProt O15530)", "assay": "Inhibition of PDPK1 at 3 uM"}, "[18]": {"system": "Serine/threonine-protein kinase B-raf (Homo sapiens), P15056 [V600E]", "sequence (P15056 whole entry V600E)": "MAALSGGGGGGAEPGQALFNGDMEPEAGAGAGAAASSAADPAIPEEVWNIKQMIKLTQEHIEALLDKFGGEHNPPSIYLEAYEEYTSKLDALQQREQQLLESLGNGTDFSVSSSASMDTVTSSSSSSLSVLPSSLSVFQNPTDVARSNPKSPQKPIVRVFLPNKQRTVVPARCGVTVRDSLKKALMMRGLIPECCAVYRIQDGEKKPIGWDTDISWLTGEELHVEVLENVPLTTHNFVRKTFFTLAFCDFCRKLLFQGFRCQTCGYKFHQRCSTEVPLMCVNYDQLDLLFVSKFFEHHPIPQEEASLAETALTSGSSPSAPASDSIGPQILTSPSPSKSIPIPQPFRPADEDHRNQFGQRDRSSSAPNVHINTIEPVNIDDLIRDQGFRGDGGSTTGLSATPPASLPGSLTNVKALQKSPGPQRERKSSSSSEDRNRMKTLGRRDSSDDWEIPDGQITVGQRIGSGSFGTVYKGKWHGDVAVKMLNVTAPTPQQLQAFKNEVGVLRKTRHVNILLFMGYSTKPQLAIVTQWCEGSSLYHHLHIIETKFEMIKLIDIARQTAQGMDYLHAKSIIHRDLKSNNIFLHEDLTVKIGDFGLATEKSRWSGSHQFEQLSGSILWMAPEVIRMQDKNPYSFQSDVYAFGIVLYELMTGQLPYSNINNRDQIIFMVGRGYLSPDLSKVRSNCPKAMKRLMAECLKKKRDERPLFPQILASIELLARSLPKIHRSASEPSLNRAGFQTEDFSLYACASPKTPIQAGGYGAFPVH", "assay": "Inhibition of BRAF V600E mutant at 3 uM"}, "[19]": {"target": "Aurora kinase A (Homo sapiens) (UniProt O14965)", "sequence (O14965 whole entry)": "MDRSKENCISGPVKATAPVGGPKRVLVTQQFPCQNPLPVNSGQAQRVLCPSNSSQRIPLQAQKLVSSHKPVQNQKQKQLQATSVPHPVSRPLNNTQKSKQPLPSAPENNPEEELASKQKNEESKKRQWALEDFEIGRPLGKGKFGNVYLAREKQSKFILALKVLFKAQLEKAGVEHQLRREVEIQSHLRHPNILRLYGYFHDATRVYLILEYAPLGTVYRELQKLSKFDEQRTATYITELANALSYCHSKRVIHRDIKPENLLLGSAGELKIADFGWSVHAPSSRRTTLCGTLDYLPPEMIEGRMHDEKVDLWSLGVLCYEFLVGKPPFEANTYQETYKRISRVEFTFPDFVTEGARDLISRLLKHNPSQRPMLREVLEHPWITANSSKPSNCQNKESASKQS", "assay": "Inhibition of AURKA at 3 uM"}, "[20]": {"target": "Serine/threonine-protein kinase TAO3 (Homo sapiens) (UniProt Q9H2K8)", "assay": "Inhibition of TAOK3 at 3 uM"}, "[21]": {"target": "Tyrosine-protein kinase Srms (Homo sapiens) (UniProt Q9H3Y6)", "assay": "Inhibition of SRMS at 3 uM"}, "[22]": {"target": "Interleukin-1 receptor-associated kinase 3 (Homo sapiens) (UniProt Q9Y616)", "assay": "Inhibition of IRAK3 at 3 uM"}, "[23]": {"target": "Serine/threonine-protein kinase RIO1 (Homo sapiens) (UniProt Q9BRS2)", "assay": "Inhibition of RIOK1 at 3 uM"}, "[24]": {"target": "Death-associated protein kinase 1 (Homo sapiens) (UniProt P53355)", "assay": "Inhibition of DAPK1 at 3 uM"}, "[25]": {"target": "Casein kinase I isoform gamma-2 (Homo sapiens) (UniProt P78368)", "assay": "Inhibition of CSNK1G2 at 3 uM"}, "[26]": {"target": "Mitogen-activated protein kinase kinase kinase 5 (Homo sapiens) (UniProt Q99683)", "assay": "Inhibition of MAP3K5 at 3 uM"}, "[27]": {"target": "Hepatocyte growth factor receptor (Homo sapiens) (UniProt P08581)", "assay": "Inhibition of MET at 3 uM"}, "[28]": {"target": "Phosphorylase b kinase gamma catalytic chain, skeletal muscle/heart isoform (Homo sapiens) (UniProt Q16816)", "sequence (Q16816 whole entry, looked up, canonical isoform)": "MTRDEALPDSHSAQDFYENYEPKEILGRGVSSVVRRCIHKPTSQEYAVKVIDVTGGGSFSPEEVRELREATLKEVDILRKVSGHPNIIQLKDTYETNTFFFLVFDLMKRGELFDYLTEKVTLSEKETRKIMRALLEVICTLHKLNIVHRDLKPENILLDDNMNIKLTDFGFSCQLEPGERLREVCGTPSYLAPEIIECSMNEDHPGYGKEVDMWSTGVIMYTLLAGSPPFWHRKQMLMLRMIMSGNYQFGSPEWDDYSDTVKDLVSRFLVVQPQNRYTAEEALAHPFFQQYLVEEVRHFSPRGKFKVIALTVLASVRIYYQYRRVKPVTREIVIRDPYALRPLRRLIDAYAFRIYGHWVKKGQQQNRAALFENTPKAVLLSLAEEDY", "assay": "Inhibition of PHKG1 at 3 uM"}, "[29]": {"target": "MAP kinase-activated protein kinase 2 (Homo sapiens) (UniProt P49137)", "assay": "Inhibition of MAPKAPK2 at 3 uM"}, "[30]": {"target": "Serine/threonine-protein kinase 24 (Homo sapiens) (UniProt Q9Y6E0)", "sequence (Q9Y6E0 whole entry, looked up)": "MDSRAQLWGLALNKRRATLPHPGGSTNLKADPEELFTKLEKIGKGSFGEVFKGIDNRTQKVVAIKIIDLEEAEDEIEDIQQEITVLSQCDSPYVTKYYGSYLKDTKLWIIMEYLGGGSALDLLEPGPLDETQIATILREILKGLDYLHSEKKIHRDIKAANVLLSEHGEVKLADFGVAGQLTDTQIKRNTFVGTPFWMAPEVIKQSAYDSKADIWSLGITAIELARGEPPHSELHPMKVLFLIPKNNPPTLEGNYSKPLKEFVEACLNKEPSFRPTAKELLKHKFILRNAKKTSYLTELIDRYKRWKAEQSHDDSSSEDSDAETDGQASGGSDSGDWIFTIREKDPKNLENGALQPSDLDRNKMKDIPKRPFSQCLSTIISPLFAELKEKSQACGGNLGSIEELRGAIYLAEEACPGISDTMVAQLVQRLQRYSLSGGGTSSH", "assay": "Inhibition of MST3 at 3 uM"}, "[31]": {"target": "Receptor-interacting serine/threonine-protein kinase 4 (Homo sapiens) (UniProt P57078)", "assay": "Inhibition of RIPK4 at 3 uM"}, "[32]": {"target": "Interferon-induced, double-stranded RNA-activated protein kinase (Homo sapiens) (UniProt P19525)", "assay": "Inhibition of PRKR at 3 uM"}, "[33]": {"target": "Serine/threonine-protein kinase Nek2 (Homo sapiens) (UniProt P51955)", "assay": "Inhibition of NEK2 at 3 uM"}, "[34]": {"target": "LIM domain kinase 2 (Homo sapiens) (UniProt P53671)", "assay": "Inhibition of LIMK2 at 3 uM"}, "Rattus norvegicus [35]": {"species": "Rattus norvegicus", "conditions": "3 uM"}, "[36]": {"target": "Testis-specific serine/threonine-protein kinase 1 (Homo sapiens) (UniProt Q9BXA7)", "assay": "Inhibition of TSSK1 at 3 uM"}, "[37]": {"target": "MAP kinase-activated protein kinase 5 (Homo sapiens) (UniProt Q8IW41)", "assay": "Inhibition of MAPKAPK5 at 3 uM"}, "[38]": {"target": "D(3) dopamine receptor (Homo sapiens) (UniProt P35462)", "sequence (P35462 whole entry)": "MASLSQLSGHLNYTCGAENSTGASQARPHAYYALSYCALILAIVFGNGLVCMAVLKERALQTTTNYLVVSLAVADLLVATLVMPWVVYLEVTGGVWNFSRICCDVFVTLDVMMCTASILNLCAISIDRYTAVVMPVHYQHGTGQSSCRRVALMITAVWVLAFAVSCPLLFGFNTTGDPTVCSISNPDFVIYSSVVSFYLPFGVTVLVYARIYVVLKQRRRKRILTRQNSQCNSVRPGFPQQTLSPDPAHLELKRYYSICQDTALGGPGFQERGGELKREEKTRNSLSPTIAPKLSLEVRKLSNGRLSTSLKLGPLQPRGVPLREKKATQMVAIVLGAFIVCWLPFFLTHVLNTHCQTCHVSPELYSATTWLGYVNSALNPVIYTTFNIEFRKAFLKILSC", "assay": "Inhibition of human dopamine D3 receptor at 3 uM", "procedure,_shortened": "as §1"}, "[39]": {"target": "Misshapen-like kinase 1 (Homo sapiens) (UniProt Q8N4C8)", "assay": "Inhibition of MINK at 3 uM"}, "[40]": {"target": "Cyclin-dependent kinase 19 (Homo sapiens) (UniProt Q9BWU1)", "assay": "Inhibition of CDK11 at 3 uM"}, "[41]": {"target": "Sodium-dependent dopamine transporter (Homo sapiens) (UniProt Q01959)", "assay": "Inhibition of human DAT at 3 uM", "procedure,_shortened": "as §1"}, "[42]": {"target": "Tyrosine-protein kinase CSK (Homo sapiens) (UniProt P41240)", "assay": "Inhibition of CSK at 3 uM"}, "Rattus norvegicus [43]": {"species": "Rattus norvegicus", "conditions": "3 uM", "remark": "listed apart in the source"}, "[44]": {"target": "Dual specificity testis-specific protein kinase 1 (Homo sapiens) (UniProt Q15569)", "sequence (Q15569 whole entry, looked up)": "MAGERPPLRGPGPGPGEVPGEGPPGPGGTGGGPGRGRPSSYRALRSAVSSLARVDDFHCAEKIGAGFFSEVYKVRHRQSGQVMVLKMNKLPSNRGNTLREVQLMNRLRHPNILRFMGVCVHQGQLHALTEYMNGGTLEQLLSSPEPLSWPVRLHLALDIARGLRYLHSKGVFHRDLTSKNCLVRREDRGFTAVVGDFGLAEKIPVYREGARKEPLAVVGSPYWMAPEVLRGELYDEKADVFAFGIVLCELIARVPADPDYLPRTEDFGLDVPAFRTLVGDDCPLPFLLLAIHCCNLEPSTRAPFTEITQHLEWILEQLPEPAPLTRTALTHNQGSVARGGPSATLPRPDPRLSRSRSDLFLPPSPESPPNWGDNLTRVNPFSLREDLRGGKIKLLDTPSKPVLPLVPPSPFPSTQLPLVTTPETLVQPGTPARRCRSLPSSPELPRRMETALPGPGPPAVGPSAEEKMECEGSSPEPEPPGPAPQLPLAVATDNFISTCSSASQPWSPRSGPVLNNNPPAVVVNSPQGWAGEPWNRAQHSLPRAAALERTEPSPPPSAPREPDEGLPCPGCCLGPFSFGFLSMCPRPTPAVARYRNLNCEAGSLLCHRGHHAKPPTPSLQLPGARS", "assay": "Inhibition of TESK1 at 3 uM"}, "[45]": {"target": "Dual specificity protein kinase CLK4 (Homo sapiens) (UniProt Q9HAZ1)", "assay": "Inhibition of CLK4 at 3 uM"}}}
{"smiles": "CN(C)CCOc1cc(-c2cn[nH]c2)ccc1NC(=O)C1COc2ccccc2O1", "note": "(stereo unspecified) [SR-3677]", "values": [{"measurement": "inhibition", "setting": "[1]", "result": "< 10", "unit": "%"}, {"measurement": "inhibition", "setting": "[2]", "result": 4, "unit": "%"}, {"measurement": "inhibition", "setting": "[3]", "result": 5, "unit": "%"}, {"measurement": "inhibition", "setting": "[4]", "result": "< 10", "unit": "%"}, {"measurement": "inhibition", "setting": "[5]", "result": "< 10", "unit": "%"}, {"measurement": "inhibition", "setting": "[6]", "result": "< 10", "unit": "%"}, {"measurement": "inhibition", "setting": "[7]", "result": "< 10", "unit": "%"}, {"measurement": "inhibition", "setting": "[8]", "result": -7, "unit": "%"}, {"measurement": "inhibition", "setting": "[9]", "result": "< 10", "unit": "%"}, {"measurement": "inhibition", "setting": "[10]", "result": "< 10", "unit": "%"}, {"measurement": "inhibition", "setting": "[11]", "result": "< 10", "unit": "%"}, {"measurement": "inhibition", "setting": "[12]", "result": 3, "unit": "%"}, {"measurement": "inhibition", "setting": "[13]", "result": -1, "unit": "%"}, {"measurement": "inhibition", "setting": "[14]", "result": "< 10", "unit": "%"}, {"measurement": "inhibition", "setting": "[15]", "result": "< 10", "unit": "%"}, {"measurement": "inhibition at 10 µM", "setting": "CYP2C9", "result": 80, "unit": "%"}, {"measurement": "inhibition", "setting": "[16]", "result": "< 10", "unit": "%"}, {"measurement": "inhibition", "setting": "[17]", "result": "< 10", "unit": "%"}, {"measurement": "inhibition", "setting": "[18]", "result": "< 10", "unit": "%"}, {"measurement": "inhibition", "setting": "[19]", "result": "< 10", "unit": "%"}, {"measurement": "inhibition", "setting": "[20]", "result": "< 10", "unit": "%"}, {"measurement": "inhibition", "setting": "[21]", "result": "< 10", "unit": "%"}, {"measurement": "inhibition", "setting": "[22]", "result": "< 10", "unit": "%"}, {"measurement": "inhibition", "setting": "[23]", "result": "< 10", "unit": "%"}, {"measurement": "inhibition", "setting": "[24]", "result": "< 10", "unit": "%"}, {"measurement": "inhibition", "setting": "[25]", "result": "< 10", "unit": "%"}, {"measurement": "inhibition", "setting": "[26]", "result": "< 10", "unit": "%"}, {"measurement": "inhibition", "setting": "[27]", "result": "< 10", "unit": "%"}, {"measurement": "inhibition", "setting": "[28]", "result": "< 10", "unit": "%"}, {"measurement": "inhibition", "setting": "[29]", "result": "< 10", "unit": "%"}, {"measurement": "inhibition", "setting": "[30]", "result": "< 10", "unit": "%"}, {"measurement": "inhibition", "setting": "[31]", "result": "< 10", "unit": "%"}, {"measurement": "inhibition", "setting": "[32]", "result": "< 10", "unit": "%"}, {"measurement": "inhibition", "setting": "[33]", "result": "< 10", "unit": "%"}, {"measurement": "inhibition", "setting": "[34]", "result": "< 10", "unit": "%"}, {"measurement": "inhibition", "setting": "Rattus norvegicus [35]", "result": -4, "unit": "%"}, {"measurement": "inhibition", "setting": "[36]", "result": "< 10", "unit": "%"}, {"measurement": "inhibition", "setting": "[37]", "result": "< 10", "unit": "%"}, {"measurement": "inhibition", "setting": "[38]", "result": 15, "unit": "%"}, {"measurement": "inhibition", "setting": "[39]", "result": "< 10", "unit": "%"}, {"measurement": "inhibition", "setting": "[40]", "result": "< 10", "unit": "%"}, {"measurement": "inhibition", "setting": "[41]", "result": 37, "unit": "%"}, {"measurement": "inhibition", "setting": "[42]", "result": "< 10", "unit": "%"}, {"measurement": "inhibition", "setting": "Rattus norvegicus [43]", "result": 22, "unit": "%"}, {"measurement": "inhibition", "setting": "[44]", "result": "< 10", "unit": "%"}, {"measurement": "inhibition", "setting": "[45]", "result": 90, "unit": "%"}]}
